Test results reported in ChEMBL document CHEMBL4219174, “Synthesis and evaluation of 2,9-disubstituted 8-phenylthio/phenylsulfinyl-9H-purine as new EGFR inhibitors” (Bioorg Med Chem, 2018).
Calls of active or inactive are those of the source. No cut-off for these calls is given here.

What was measured:
HCC827 [1] = experiment: Antiproliferative activity against human HCC827 cells at 1 uM after 72 hrs by MTT assay relative to control; type: functional; settings: for Emax at 1 µM: Homo sapiens, HCC827, 72 h
Procedure, shortened: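 Human lung carcinoma HCC827 cells (EGFR Del E746-A750) were tested by MTT colorimetric assay, with gefitinib and AZD9291 as positive controls. The read-out was percent growth inhibition at a single fixed concentration.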

[2] = biological target: T1, Epidermal growth factor receptor (Homo sapiens, UniProt P00533); experiment: Inhibition of EGFR auto-phosphorylation in human HCC827 cells after 8 hrs by Western blot analysis; type: cell-based
NCI-H1975 = experiment: Antiproliferative activity against human NCI-H1975 cells after 72 hrs by MTT assay; type: functional, cell-based; settings: NCI-H1975, 72 h
Mus musculus = experiment: Toxicity in nude Balb/c mouse xenografted with human HCC827 cells assessed as increase in body weight at 5 mg/kg, po administered once daily for 20 days measured every day till day 21; type: organism-based; settings: in vivo, 480 h
Procedure, shortened: (§1)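 HCC827 (EGFR Del E746-A750) xenografts in nude mice, n = 6 per group. Oral dosing at 1 or 5 mg/kg once daily for 20 days, compared against a vehicle group. Read-outs were tumor growth curves and body weight over the treatment period, plus final tumor weight after 20 days. Significance was tested vs vehicle.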

[3] = Selectivity ratio of IC50 for human NCI-H1975 cells to IC50 for human HCC827 cells; type: functional
[4] = biological target: T1, Epidermal growth factor receptor; experiment: Inhibition of wild type EGFR (unknown origin) using poly (Glu, Tyr) as substrate after 40 mins by kinase-glo plus luminescence assay
HCC827 [5] = experiment: Anti-tumor activity against human HCC827 cells xenografted in nude Balb/c mouse assessed as tumor growth inhibition at 5 mg/kg, po administered once daily for 20 days measured once in three days till day 21; type: functional, organism-based; procedure, shortened: as §1
[6] = Selectivity ratio of IC50 for human A549 cells to IC50 for human HCC827 cells; type: functional
[7] = biological target: Epidermal growth factor receptor (Homo sapiens, UniProt P00533, C797S/L858R/T790M); experiment: Inhibition of EGFR L858R/T790M/C797S triple mutant (unknown origin) using poly (Glu, Tyr) as substrate after 40 mins by kinase-glo plus luminescence assay
[8] = biological target: Epidermal growth factor receptor (Homo sapiens, UniProt P00533, L858R/T790M); experiment: Inhibition of EGFR L858R/T790M double mutant (unknown origin) using poly (Glu, Tyr) as substrate after 40 mins by kinase-glo plus luminescence assay
A549 = experiment: Antiproliferative activity against human A549 cells after 72 hrs by MTT assay; type: functional, cell-based; settings: A549, 72 h
HCC827 [9] = experiment: Antiproliferative activity against human HCC827 cells after 72 hrs by MTT assay; type: functional, cell-based; settings: HCC827, 72 h

T1 sequence (P00533 whole entry): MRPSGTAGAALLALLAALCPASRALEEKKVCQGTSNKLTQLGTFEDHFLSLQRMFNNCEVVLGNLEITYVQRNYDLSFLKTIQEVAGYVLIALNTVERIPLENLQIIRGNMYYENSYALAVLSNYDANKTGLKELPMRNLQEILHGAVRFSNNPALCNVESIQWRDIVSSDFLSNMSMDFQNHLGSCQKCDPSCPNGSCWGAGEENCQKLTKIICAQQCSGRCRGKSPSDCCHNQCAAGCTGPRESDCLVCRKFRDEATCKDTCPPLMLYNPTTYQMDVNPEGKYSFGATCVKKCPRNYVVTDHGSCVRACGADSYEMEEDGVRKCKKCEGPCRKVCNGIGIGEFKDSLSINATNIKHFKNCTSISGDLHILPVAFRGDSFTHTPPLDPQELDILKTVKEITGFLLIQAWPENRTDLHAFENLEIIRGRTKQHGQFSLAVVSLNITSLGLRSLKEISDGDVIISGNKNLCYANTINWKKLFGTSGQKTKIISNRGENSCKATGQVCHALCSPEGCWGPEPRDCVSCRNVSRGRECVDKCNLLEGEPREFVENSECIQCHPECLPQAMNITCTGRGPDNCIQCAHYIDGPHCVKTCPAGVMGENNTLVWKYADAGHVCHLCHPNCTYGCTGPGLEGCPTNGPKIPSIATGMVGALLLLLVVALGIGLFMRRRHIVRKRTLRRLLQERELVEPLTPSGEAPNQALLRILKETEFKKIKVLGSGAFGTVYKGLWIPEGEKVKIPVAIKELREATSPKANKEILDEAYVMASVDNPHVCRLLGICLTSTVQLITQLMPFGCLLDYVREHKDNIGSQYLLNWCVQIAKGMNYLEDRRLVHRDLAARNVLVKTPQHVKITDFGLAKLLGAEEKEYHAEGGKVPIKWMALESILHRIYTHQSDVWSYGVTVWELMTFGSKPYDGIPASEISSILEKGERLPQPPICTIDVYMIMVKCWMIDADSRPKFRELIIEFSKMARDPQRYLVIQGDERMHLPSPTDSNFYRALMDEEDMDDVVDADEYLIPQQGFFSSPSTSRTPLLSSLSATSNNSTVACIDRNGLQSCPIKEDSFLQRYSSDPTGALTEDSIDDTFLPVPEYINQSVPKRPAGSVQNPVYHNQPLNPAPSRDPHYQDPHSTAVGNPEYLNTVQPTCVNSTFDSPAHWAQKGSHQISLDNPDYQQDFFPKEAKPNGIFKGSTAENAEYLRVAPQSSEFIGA
Sequence of Epidermal growth factor receptor (Homo sapiens, UniProt P00533, C797S/L858R/T790M) (P00533 25-1210 T790M/C797S/L858R limits assumed): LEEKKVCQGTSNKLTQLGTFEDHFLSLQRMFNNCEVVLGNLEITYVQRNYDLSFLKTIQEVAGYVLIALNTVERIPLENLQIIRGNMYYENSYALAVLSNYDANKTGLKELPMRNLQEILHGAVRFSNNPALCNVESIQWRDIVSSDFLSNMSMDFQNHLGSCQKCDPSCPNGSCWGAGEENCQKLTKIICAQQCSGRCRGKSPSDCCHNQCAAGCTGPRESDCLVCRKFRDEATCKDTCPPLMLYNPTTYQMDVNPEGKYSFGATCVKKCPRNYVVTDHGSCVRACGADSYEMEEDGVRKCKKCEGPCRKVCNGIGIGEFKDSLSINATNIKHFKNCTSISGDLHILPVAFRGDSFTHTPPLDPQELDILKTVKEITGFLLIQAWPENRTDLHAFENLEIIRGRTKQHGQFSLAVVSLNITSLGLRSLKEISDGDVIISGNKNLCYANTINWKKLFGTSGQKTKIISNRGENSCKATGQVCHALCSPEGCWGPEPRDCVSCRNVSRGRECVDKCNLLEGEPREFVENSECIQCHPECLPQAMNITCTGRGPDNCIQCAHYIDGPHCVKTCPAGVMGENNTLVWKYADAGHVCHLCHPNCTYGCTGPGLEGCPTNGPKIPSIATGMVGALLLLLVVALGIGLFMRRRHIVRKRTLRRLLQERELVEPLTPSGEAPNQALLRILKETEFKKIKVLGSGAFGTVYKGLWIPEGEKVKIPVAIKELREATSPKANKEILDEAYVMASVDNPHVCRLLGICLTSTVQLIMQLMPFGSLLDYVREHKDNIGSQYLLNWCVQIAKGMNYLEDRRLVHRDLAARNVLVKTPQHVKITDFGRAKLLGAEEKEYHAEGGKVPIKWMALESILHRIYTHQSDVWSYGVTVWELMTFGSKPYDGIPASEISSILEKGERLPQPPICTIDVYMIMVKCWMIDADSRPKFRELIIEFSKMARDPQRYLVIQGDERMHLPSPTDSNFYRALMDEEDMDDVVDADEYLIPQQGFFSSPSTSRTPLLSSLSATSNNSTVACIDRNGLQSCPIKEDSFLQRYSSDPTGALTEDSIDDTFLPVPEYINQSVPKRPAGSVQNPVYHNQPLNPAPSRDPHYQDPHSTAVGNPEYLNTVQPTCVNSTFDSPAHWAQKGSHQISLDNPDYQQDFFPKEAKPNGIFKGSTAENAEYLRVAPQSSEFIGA
Sequence of Epidermal growth factor receptor (Homo sapiens, UniProt P00533, L858R/T790M) (P00533 25-1210 T790M/L858R limits assumed): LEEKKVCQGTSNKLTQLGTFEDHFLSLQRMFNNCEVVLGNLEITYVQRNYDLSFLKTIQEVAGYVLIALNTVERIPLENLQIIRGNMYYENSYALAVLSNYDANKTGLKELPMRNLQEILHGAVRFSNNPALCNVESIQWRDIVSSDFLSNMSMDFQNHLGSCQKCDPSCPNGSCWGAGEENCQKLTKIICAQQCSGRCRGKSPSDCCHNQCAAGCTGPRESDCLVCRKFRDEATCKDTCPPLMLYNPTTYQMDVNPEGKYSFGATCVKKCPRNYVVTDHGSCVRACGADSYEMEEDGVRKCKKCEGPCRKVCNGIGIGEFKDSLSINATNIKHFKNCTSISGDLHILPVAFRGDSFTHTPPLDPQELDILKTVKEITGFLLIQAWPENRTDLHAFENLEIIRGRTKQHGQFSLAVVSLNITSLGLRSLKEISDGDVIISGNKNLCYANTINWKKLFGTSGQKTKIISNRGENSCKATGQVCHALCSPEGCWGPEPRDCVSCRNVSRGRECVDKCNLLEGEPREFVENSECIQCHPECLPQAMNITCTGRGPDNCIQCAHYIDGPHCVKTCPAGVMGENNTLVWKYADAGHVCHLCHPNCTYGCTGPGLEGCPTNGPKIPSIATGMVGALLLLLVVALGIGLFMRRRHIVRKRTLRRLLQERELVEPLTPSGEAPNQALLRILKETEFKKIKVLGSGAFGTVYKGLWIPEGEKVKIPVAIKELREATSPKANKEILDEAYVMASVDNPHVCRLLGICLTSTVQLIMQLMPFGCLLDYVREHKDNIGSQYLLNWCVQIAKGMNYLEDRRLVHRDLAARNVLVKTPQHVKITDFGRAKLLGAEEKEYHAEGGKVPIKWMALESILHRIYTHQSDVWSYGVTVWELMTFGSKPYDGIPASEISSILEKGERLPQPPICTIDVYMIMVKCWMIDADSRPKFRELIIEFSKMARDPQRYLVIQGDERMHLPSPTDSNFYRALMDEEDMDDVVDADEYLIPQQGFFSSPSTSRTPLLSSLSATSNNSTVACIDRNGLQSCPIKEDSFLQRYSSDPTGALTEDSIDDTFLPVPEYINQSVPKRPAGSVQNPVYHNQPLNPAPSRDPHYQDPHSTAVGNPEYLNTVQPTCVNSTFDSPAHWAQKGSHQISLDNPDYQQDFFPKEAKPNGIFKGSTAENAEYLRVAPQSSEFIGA

Structure (SMILES) | IC50 (NCI-H1975) | IC50 (A549) | IC50 (HCC827 [9]) | other results
CN(C)C1CCN(c2ccc(Nc3ncc4nc(Sc5ccccc5)n(C5CCOCC5)c4n3)cc2)CC1 | 4.99 µM | > 10 µM | 0.0294 µM | Emax at 1 µM (HCC827 [1]): 81%; inhibition [2]: Dose-dependent effect; Activity (Mus musculus): Non-Toxic; Ratio IC50 [3]: 170; IC50 [4]: 0.0016 µM; TGI (HCC827 [5]): Active; Ratio IC50 [6]: >340; IC50 [7]: 0.331 µM; IC50 [8]: 0.104 µM
CN(C)CCN(C)c1ccc(Nc2ncc3nc([S+]([O-])c4ccccc4)n(C4CCOCC4)c3n2)cc1 (stereo not drawn) | – | – | 1.33 µM | –
CC(C)n1c([S+]([O-])c2ccccc2)nc2cnc(Nc3ccc(N4CCN(C)CC4)cc3)nc21 (stereo not drawn) | – | – | 0.214 µM | –
CN(C)CCOc1ccc(Nc2ncc3nc([S+]([O-])c4ccccc4)n(C4CCOCC4)c3n2)cc1 (stereo not drawn) | > 10 µM | > 10 µM | 0.0503 µM | Ratio IC50 [3]: >198; Ratio IC50 [6]: >198
CN1CCN(c2ccc(Nc3ncc4nc(SCc5cccnc5)n(C5CCOCC5)c4n3)cc2)CC1 | – | – | 0.5 µM | –
CN1CCN(c2ccc(Nc3ncc4nc(SCc5ccccc5)n(C5CCOCC5)c4n3)cc2)CC1 | – | – | 0.106 µM | –
CN1CCC(Oc2ccc(Nc3ncc4nc([S+]([O-])c5ccccc5)n(C5CCOCC5)c4n3)cc2)CC1 (stereo not drawn) | – | – | 0.853 µM | –
CN(C)CCOc1ccc(Nc2ncc3nc(Sc4cccc(F)c4)n(C4CCOCC4)c3n2)cc1 | 2.77 µM | 3.36 µM | 0.0514 µM | Ratio IC50 [3]: 54; Ratio IC50 [6]: 65; IC50 [7]: 0.805 µM
C=CC(=O)Nc1cc(Nc2nccc(-c3cn(C)c4ccccc34)n2)c(OC)cc1N(C)CCN(C)C [OSIMERTINIB] | […] | 0.486 µM | 0.0254 to 0.0431 µM | Emax (HCC827 [1]): 73%
CN1CCN(c2ccc(Nc3ncc4nc([S+]([O-])c5ccccc5)n([C@H]5CC[C@H](O)CC5)c4n3)cc2)CC1 (stereo partly drawn) | – | – | 0.268 µM | –
CN(C)CCOc1ccc(Nc2ncc3nc([S+]([O-])c4cccc(F)c4)n(C4CCOCC4)c3n2)cc1 (stereo not drawn) | – | – | 0.359 µM | –
CN1CCN(c2ccc(Nc3ncc4nc([S+]([O-])c5ccccc5)n(CC5CC5)c4n3)cc2)CC1 (stereo not drawn) | – | – | 0.838 µM | –
CN1CCN(c2ccc(Nc3ncc4nc(Sc5ccccc5)n(C5CCOCC5)c4n3)cc2)CC1 | 2.26 µM | 2.94 µM | 0.0426 µM | Ratio IC50 [3]: 53; Ratio IC50 [6]: 69; IC50 [7]: 0.892 µM
CC(C)n1c(Sc2ccccc2)nc2cnc(Nc3ccc(N4CCN(C)CC4)cc3)nc21 | – | – | 0.29 µM | –
CN1CCN(c2ccc(Nc3ncc4nc(Sc5ccccc5)n(C5CC5)c4n3)cc2)CC1 | – | – | 0.304 µM | –
CN(C)CCOc1ccc(Nc2ncc3nc([S+]([O-])c4ccc(F)cc4)n(C4CCOCC4)c3n2)cc1 (stereo not drawn) | – | – | 0.553 µM | –
CN(C)CCN(C)c1ccc(Nc2ncc3nc(Sc4ccccc4)n(C4CCOCC4)c3n2)cc1 | – | – | 0.499 µM | –

Structure (SMILES) | IC50 (NCI-H1975) | IC50 (A549) | IC50 (HCC827 [9]) | other results
CN(C)CCOc1ccc(Nc2ncc3nc(Sc4ccc(F)cc4)n(C4CCOCC4)c3n2)cc1 | 6.26 µM | 4.85 µM | 0.0478 µM | Ratio IC50 [3]: 131; IC50 [4]: 0.0025 µM; Ratio IC50 [6]: 101; IC50 [7]: 0.114 µM; IC50 [8]: 0.189 µM
CN1CCN(c2ccc(Nc3ncc4nc([S+]([O-])Cc5cccnc5)n(C5CCCC5)c4n3)cc2)CC1 (stereo not drawn) | – | – | 2.35 µM | –
CN1CCN(c2ccc(Nc3ncc4nc(Sc5ccccc5)n([C@H]5CC[C@H](O)CC5)c4n3)cc2)CC1 | 1.32 µM | 0.426 µM | 0.0426 to 0.0479 µM | Ratio IC50 [3]: 31; Ratio IC50 [6]: 10; IC50 [7]: 0.529 µM
CN1CCN(c2ccc(Nc3ncc4nc(Sc5ccccc5)n(C5CCCC5)c4n3)cc2)CC1 | 5.58 µM | 0.237 µM | 0.0512 µM | Ratio IC50 [3]: 109; Ratio IC50 [6]: 5
CN1CCN(c2ccc(Nc3ncc4nc(Nc5ccccc5)n(C5CCCC5)c4n3)cc2)CC1 | – | – | 0.0359 µM | Emax at 1 µM (HCC827 [1]): 70%
CN1CCN(c2ccc(Nc3ncc4nc([S+]([O-])c5ccccc5)n(C5CCCC5)c4n3)cc2)CC1 (stereo not drawn) | 5.11 µM | > 10 µM | 0.0647 µM | Ratio IC50 [3]: 79; Ratio IC50 [6]: >154
CN1CCN(c2ccc(Nc3ncc4nc([S+]([O-])Cc5cccnc5)n(C5CCOCC5)c4n3)cc2)CC1 (stereo not drawn) | – | – | > 10 µM | –
CN1CCC(Oc2ccc(Nc3ncc4nc(Sc5ccccc5)n(C5CCOCC5)c4n3)cc2)CC1 | – | – | 0.14 µM | –
CN(C)CCOc1ccc(Nc2ncc3nc(Sc4ccccc4)n(C4CCOCC4)c3n2)cc1 | 9.61 µM | > 10 µM | 0.0443 µM | Emax at 1 µM (HCC827 [1]): 78%; Ratio IC50 [3]: 217; Ratio IC50 [6]: >226; IC50 [7]: 0.556 µM
CN1CCN(c2ccc(Nc3ncc4nc(SCc5cccnc5)n(C5CC5)c4n3)cc2)CC1 | – | – | 8.83 µM | –
CN1CCN(c2ccc(Nc3ncc4nc([S+]([O-])c5ccccc5)n(C5CCOCC5)c4n3)cc2)CC1 (stereo not drawn) | – | – | 0.411 µM | –
CN(C)C1CCN(c2ccc(Nc3ncc4nc([S+]([O-])c5ccccc5)n(C5CCOCC5)c4n3)cc2)CC1 (stereo not drawn) | – | – | 1.29 µM | –
CN1CCN(c2ccc(Nc3ncc4nc(Sc5ccccc5)n(CC5CC5)c4n3)cc2)CC1 | – | – | 0.66 µM | –
CN1CCN(c2ccc(Nc3ncc4nc([S+]([O-])Cc5ccccc5)n(C5CCOCC5)c4n3)cc2)CC1 (stereo not drawn) | – | – | 0.433 µM | –
CN1CCN(c2ccc(Nc3ncc4nc([S+]([O-])c5ccccc5)n(C5CC5)c4n3)cc2)CC1 (stereo not drawn) | – | – | 1.63 µM | –
CN1CCN(c2ccc(Nc3ncc4nc(SCc5cccnc5)n(C5CCCC5)c4n3)cc2)CC1 | – | – | 0.517 µM | –
